Efflux pump inh: inhibitors of Candida efflux pumps in yeast, primary screen, S. cerevisiae, Nile Red, multiplex | 0.44% of 330,000 active | S. cerevisiae Candida pump triplex | AID 485275, 2010 | inhibition, % at 10 µM;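 active means plate passing quality check with inhibition over a set limit, or well fluorescence over plate mean plus 4 SD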;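 further: Nile Red retained in pooled yeast measured as flow cytometry median fluorescence; 0% = buffer negative control and 100% = Enniatin B positive control; higher means more Nile Red kept so more efflux inhibition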
AHR activator: AHR activators, primary screen, cell-based, luminescence, luciferase reporter, human; AHR-responsive luciferase reporter cells; activation, % at 5 µM; 2.5% of 320,000 active; AID 2796, 2010; Aryl hydrocarbon receptor (Homo sapiens), P35869; in the data active means activation above about 47%;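 further: 0% = vehicle wells and 100% = reference agonist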
Target sequence (P35869 whole entry, looked up): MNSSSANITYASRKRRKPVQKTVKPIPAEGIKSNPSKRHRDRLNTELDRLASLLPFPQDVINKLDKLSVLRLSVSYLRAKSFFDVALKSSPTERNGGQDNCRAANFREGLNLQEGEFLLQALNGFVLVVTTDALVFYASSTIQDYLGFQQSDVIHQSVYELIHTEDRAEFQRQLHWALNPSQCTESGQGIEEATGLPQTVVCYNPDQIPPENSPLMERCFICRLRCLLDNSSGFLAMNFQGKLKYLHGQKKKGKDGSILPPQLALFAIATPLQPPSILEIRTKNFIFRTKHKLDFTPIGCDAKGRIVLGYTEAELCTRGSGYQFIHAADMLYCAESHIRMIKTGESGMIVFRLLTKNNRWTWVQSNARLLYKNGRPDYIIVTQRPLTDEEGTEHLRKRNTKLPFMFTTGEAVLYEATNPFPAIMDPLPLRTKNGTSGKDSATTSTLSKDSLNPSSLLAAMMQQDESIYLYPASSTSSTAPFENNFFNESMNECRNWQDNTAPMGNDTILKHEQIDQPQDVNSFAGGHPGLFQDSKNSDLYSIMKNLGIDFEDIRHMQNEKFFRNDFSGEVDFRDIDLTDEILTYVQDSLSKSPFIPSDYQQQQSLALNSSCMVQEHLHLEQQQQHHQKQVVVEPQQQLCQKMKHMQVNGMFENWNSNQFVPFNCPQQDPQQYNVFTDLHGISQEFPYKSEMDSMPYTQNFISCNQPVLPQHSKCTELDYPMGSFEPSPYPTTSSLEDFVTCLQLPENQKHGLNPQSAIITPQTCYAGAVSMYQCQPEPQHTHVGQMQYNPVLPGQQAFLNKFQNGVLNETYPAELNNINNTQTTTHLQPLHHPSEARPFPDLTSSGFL
SMARCA2 activ: SMARCA2 (BRM) function activators, primary screen, cell-based, luminescence, high throughput | MG213 cells, MMTV-luciferase reporter, dexamethasone, overnight | activation, % at 9.1 µM | 1% of 370,000 active | AID 652017, 2013; in the data active means activation above about 7.8%;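 further: 0% = vehicle wells and 100% = reference activator wells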
Tb MetRS inh: T. brucei MetRS inhibitors, primary screen, biochemical, luminescence | methionyl-tRNA synthetase (Trypanosoma brucei brucei) | 0.4% of 360,000 active | inhibition, % at 11.9 µM | purified T. brucei MetRS, ATP depletion, Kinase-Glo luminescence;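 active means inhibition above a per-plate cutoff of the control wells' mean inhibition plus 3 SD, cut at about 5.5% in these data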;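 further: 0% = DMSO wells median and 100% = median of wells with control inhibitor compound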
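System: purified T. brucei MetRS enzyme / Detection: Kinase-Glo luciferase luminescence reporting remaining unconsumed ATP / Medium: HEPES buffer with MgCl2, KCl, DTT, spermine, BSA, pyrophosphatase / Replication: singlicate, one well per compound / Evaluation: percent inhibition relative to median high and low control wells / Schedule: 2 h aminoacylation at 25 °C after 15 min preincubation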
TAG inh: inhibitors of triacylglycerol accumulation, primary screen, cell-based, uHTS, fluorescence, H9c2 | H9c2 cells, Nile Red lipid (TAG) fluorescence; cells loaded with 200 µM oleic acid | inhibition, % at 12.5 µM | 0.66% of 230,000 active | AID 651582, 2012;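 active means pattern-corrected inhibition of lipid staining of at least 50% with the nuclear-stain viability signal not falling by more than 50%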;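 further: 0% = DMSO wells and 100% = triacsin C control wells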
H9c2 TAG conf: triacylglycerol accumulation inhibitors, retest, confirmation, cell-based, single concentration, Nile Red fluorescence, H9c2; inhibition, % at 12.5 µM; H9c2 lipid accumulation; cells loaded with 200 µM oleic acid; shares compounds with TAG inh; 71% of 990 active;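 active means mean inhibition across replicates of 40% or more; inactive means mean inhibition below 40%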;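 further: plate controls were DMSO only wells for no effect and Triacsin C treated wells for full effect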
Numbers without * were called inactive; · = no result shown. Most compounds without a hit are left out; they make up all but 4.1% or so of the library.

SMILES	Efflux pump inh	AHR activator	SMARCA2 activ	Tb MetRS inh	TAG inh	H9c2 TAG conf
C[C@H](O)[C@@H]1CN2CCc3c([nH]c4ccc(-c5ccc6c(c5)OCO6)cc34)[C@@H]2C[C@@H]1N(C)C(=O)Nc1ccc(F)cc1	·	·	-8	0	82*	69*
C=CCN1C(=O)[C@H](CC(=O)N2CCCC2)[C@@]2(C(=O)OCC)CCCC=C12	·	·	-1	·	·	·
COC(=O)c1cc2c(c3c4ccccc4n(S(=O)(=O)c4cccc(C)c4)c13)C(=O)N(Cc1ccc(N(C)C)cc1)C2	·	·	-5	·	·	·
COc1ccc(-c2cc3nc(-c4ccccc4)cc(N4CCN(C(=O)c5ccccc5)CC4)n3n2)cc1	·	·	-3	-1	52*	42*
O=C(CSc1cccc2cccnc12)Nc1ccccc1F	0	8	0	-1	73*	-1
CC(C)c1ccc(NC(=O)Nc2nc(C(N)COCc3ccccc3)cs2)cc1 (stereo not drawn)	·	·	-6	0	83*	102*
Cc1cccc(-c2cc3nc(C)cc(C)n3n2)c1	0	43	5	-3	-1	·
Cc1ccc(-c2nnc3n2N=C(c2ccc(-c4ccccc4)cc2)CS3)cc1	·	·	-4	·	·	·
COc1cc(CC(=O)OCC(=O)c2ccc3c(c2)OCCO3)cc(OC)c1OC	0	12	2	0	68*	49*
CCN(CC)C(=O)c1ncn2c1C(=O)N[C@H](C)C2	·	·	-2	·	·	·
CCc1csc(N2[C@H](CN(CCOC)S(=O)(=O)c3ccccc3[N+](=O)[O-])[C@H](c3ccccc3)[C@@H]2CO)n1	·	·	-1	·	·	·
COc1cc(CNC(=O)Nc2nc(C(N)Cc3ccc(Cl)cc3)cs2)cc(OC)c1OC (stereo not drawn)	·	·	-2	0	67*	94*
O=c1ccn(C2CC(O)C(COC(c3ccccc3)(c3ccccc3)c3ccccc3)O2)c(=O)[nH]1 (stereo not drawn)	·	·	-4	·	·	·
Cn1c(SCC(=O)N/N=C/c2cccs2)nc2ccccc21	0	16	-1	0	·	·
C1CCCN(c2nc3nonc3nc2N2CCCCCC2)CC1	0	-1	0	-1	4	·
COc1ccc(CNCC#Cc2ccc(C)cc2)c(OC)c1	·	·	1	·	·	·
CCCC[C@H](C(=O)N(C)c1ccccc1)[C@@H](O)c1ccc(C(C)=O)cc1	·	·	2	·	·	·
Cc1cccc(N2CCN(C(=O)c3c(-c4ccccc4Cl)noc3C)CC2)c1C	-1	3	-1	0	71*	66*
COc1cccc(Nc2nc(C(N)Cc3ccc(C(F)(F)F)cc3)cs2)n1 (stereo not drawn)	·	·	0	0	72*	37
COc1ccccc1NC(=O)C(=O)NCc1ccccc1Cl	0	4	-1	0	·	·
CN1CCN(c2ccc(Cl)cc2NC(=O)c2nn(-c3ccccc3)c(=O)c3ccccc23)CC1	·	·	-1	0	52*	27
COc1ccc(C(=O)C2(C(=O)NCc3ccccc3)CC(c3ccccc3C(F)(F)F)=NO2)cc1 (stereo not drawn)	·	·	-4	·	·	·
CCc1ccc(-c2nc(C(N)=O)c3[nH]c(=O)n(-c4ccccc4OC)c3n2)cc1	0	4	-2	0	73*	91*
Cn1cccc1Cc1nnc(SCC(=O)Nc2ccc(F)cc2)n1-c1ccc(F)cc1	0	2	0	0	15	·
Cc1c(C(=O)NCCC2=CCCCC2)oc2ccc(S(=O)(=O)N3CCC4(CC3)OCCO4)cc12	0	7	-2	-1	52*	33
SMILES	Efflux pump inh	AHR activator	SMARCA2 activ	Tb MetRS inh	TAG inh	H9c2 TAG conf
Cc1ccc(CN(C)C(=O)CN2C(=O)NC3(CCCc4ccccc43)C2=O)c(C)c1 (stereo not drawn)	0	1	-1	0	51*	40*
O=C1C(Cl)=C(NCc2ccco2)C(=O)c2ccccc21	·	·	-4	0	65*	46*
COc1ccc(OC)c(/C=C/C(=O)OCC(=O)c2c(N)n(C)c(=O)n(C)c2=O)c1	0	1	1	1	56*	-8
NC(=O)c1cc(-c2ccccc2)nc(N2CCOCC2)n1	0	42	-2	-1	52*	60*
COC(=O)[C@@H](Cc1ccc(O)cc1)NC(=O)[C@H]1O[C@@H](n2cnc3c(=O)[nH]c(N)nc32)[C@H](O)[C@@H]1O	·	·	2	·	·	·
O=C(NNC(=O)c1ccccc1F)c1ccc(-n2cncn2)c([N+](=O)[O-])c1	0	1	1	3	-2	·
C/C(C=Nn1c(-c2ccc(F)cc2)n[nH]c1=S)=C/c1ccco1	·	·	3	·	·	·
COC(=O)/C(=C\Nc1ccc(Cl)cc1Cl)NC(=O)c1ccc(OC)cc1	0	29	-2	2	18	·
CCOc1ccc(Cc2nnc(SCC(=O)Nc3ccccc3)n(N)c2=O)cc1	0	6	1	0	50*	68*
COc1ccccc1CNC(=O)Nc1nc(C(N)CCc2ccccc2)cs1 (stereo not drawn)	·	·	-3	0	57*	35
COC(=O)C1CCCN(C(=O)C2CCN(S(=O)(=O)c3ccc([N+](=O)[O-])cc3)CC2)C1 (stereo not drawn)	·	·	-2	·	·	·
CCOC(=O)C(=NCCCN(C)C)NNc1ccc(Br)cc1	0	8	-1	1	·	·
COc1ccc(N=C2Sc3ccccc3[C@@H]3C[C@H]4[C@H](CON4C)CN23)c(OC)c1	·	·	2	·	·	·
COc1ccc2cc(Br)ccc2c1CC(=O)NC1CC(C)(C)NC(C)(C)C1	0	6	6	-1	64*	12
Cc1cc(-n2c(SCC(=O)Nc3ccc(Br)cc3)nc3n[nH]c(C)c3c2=N)ccc1Cl	0	17	-2	0	·	·
Cc1sc(NC(=O)c2cccc([N+](=O)[O-])c2)c(C(N)=O)c1-c1ccc(C(C)(C)C)cc1	0	2	-2	0	82*	30
O=C(NCCc1c[nH]c2ccccc12)C1CCC(Cn2c(=S)[nH]c3ccccc3c2=O)CC1 (stereo not drawn)	0	-1	-5	0	65*	61*
O=C(c1cnn2c1NC(c1ccc(Br)cc1)CC2C(F)(F)F)N1CCN2CCCC2C1 (stereo not drawn)	0	1	-2	-1	·	·
COc1ccc(CNC(=O)Cn2ncn3c(cc4ccccc43)c2=O)cc1	0	3	0	0	-5	·

From PubChem BioAssay
